According to article PMC4269301 (International journal of peptide research and therapeutics, 2014):
Square brackets hold non-standard residues; d marks the D form. Peptide text beside a SMILES is read from it. Nle = CCCC[C@H](N)C(=O)O

What was measured:
GRK5 [1] = target: T1, GRK5 (Homo sapiens, UniProt P34947); assay: GRK5 phosphorylation of light-activated rhodopsin; type: biochemical; conditions: for % Inhibition (100 μM) of GRK5 phosphorylation of rhodopsin: 100 μM peptide, 0.5 μM light-activated rhodopsin, 100 μM ATP, 5 min; for Inhibition of GRK5 phosphorylation of rhodopsin: peptides 10, 30 and 100 μM, four or more experiments in duplicate; for inhibition at 100 µM: read-out: % Inhibition (100 μM) of GRK5 phosphorylation of rhodopsin
T1 sequence (P34947 whole entry): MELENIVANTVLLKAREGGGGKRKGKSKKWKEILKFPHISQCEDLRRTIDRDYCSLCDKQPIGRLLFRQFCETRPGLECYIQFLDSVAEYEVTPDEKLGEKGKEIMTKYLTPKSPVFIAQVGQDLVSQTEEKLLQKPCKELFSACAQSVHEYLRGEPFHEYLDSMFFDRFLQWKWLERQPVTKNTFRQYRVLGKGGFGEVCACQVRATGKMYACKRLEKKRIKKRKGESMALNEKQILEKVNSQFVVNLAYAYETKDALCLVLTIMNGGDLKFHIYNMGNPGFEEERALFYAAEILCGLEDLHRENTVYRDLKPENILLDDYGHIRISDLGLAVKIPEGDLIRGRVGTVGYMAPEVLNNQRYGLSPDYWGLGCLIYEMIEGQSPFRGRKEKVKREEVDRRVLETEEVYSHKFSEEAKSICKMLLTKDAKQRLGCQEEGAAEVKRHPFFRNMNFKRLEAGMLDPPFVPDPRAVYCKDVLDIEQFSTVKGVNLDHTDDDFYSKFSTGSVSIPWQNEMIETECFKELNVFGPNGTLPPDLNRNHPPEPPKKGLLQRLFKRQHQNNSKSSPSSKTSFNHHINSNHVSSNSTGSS

GRK2 [2] = target: T2, GRK2 (Homo sapiens, UniProt P25098, S670A); assay: GRK2 phosphorylation of light-activated rhodopsin; type: biochemical; conditions: peptides 10, 30 and 100 μM; four or more experiments in duplicate
T2 sequence (P25098 1-689 S670A): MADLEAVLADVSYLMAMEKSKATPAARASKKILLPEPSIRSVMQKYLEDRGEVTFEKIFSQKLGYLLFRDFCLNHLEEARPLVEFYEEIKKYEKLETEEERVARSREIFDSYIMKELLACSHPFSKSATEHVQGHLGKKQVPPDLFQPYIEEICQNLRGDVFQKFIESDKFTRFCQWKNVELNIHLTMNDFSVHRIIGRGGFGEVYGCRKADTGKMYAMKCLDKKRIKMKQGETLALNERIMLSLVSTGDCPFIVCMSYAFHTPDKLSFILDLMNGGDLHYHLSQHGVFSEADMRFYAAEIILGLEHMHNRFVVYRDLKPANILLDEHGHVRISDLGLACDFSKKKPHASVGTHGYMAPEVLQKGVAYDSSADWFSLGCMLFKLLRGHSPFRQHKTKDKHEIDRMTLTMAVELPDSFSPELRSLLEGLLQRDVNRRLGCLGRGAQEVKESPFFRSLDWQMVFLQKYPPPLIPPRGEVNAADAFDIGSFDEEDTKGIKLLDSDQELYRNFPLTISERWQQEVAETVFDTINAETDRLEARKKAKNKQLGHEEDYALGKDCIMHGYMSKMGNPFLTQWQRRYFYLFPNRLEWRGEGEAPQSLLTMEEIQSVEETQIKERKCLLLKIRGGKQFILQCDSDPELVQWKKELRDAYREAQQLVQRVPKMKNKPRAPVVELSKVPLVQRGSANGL
Outline: (§1)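 Light-activated (475 nm, 30 s) rhodopsin, 0.5 μM, from urea-stripped bovine ROS. Kinase was purified GRK2 (His₆, S670A, Sf9/baculovirus, Ni-IMAC) or N-terminal His₆ full-length human GRK6, at 10–100 nM. Buffer: 20 mM Tris pH 7.5, 10 mM MgCl₂, 1 mM EDTA, 100 μM [γ³²P]ATP; peptides in DMSO (2–4 %). Ran 5 min, then SDS-PAGE and autoradiography. ≥4 experiments in duplicate, % of control.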

GRK6 [3] = assay: GRK6 phosphorylation of light-activated rhodopsin; type: biochemical, human; conditions: peptides 10, 30 and 100 μM; four or more experiments in duplicate
Outline: as §1

GRK7 = target: T3, GRK7 (Homo sapiens, UniProt Q8WTQ7); assay: GRK7 phosphorylation of light-activated rhodopsin; type: biochemical; conditions: peptides 10, 30 and 100 μM; four or more experiments in duplicate
T3 sequence (Q8WTQ7 1-553): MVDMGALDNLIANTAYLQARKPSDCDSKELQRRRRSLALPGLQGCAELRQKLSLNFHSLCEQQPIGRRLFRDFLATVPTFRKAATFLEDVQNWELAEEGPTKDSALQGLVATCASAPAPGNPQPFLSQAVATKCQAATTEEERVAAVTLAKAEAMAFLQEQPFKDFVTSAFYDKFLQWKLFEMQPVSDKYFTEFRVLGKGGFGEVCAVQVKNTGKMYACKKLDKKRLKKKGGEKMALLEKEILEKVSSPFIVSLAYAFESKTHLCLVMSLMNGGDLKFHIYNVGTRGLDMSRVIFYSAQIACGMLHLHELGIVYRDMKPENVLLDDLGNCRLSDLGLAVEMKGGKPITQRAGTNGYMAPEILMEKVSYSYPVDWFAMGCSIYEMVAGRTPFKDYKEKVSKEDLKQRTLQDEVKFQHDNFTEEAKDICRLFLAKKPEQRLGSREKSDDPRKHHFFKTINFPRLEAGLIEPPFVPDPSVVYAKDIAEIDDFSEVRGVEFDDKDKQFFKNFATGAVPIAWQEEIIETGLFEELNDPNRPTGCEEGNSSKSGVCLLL
Outline: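 Substrate is urea-stripped bovine rod outer segment rhodopsin (0.5 μM in reaction buffer; 0.5–4 μM per legend), light-activated at 475 nm for 30 s. Peptides are dissolved in DMSO (2–4% final) and quantified by A280. Results are normalised to the no-peptide control as mean ± SEM.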

GRK2 [4] = target: T2, GRK2; assay: GRK2 phosphorylation of tubulin; type: biochemical; conditions: for % inhibition of GRK2 phosphorylation of tubulin: 100 μM peptide, 100 nM GRK2, 60 min
Outline: (§2)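 Bovine brain tubulin 500 nM with 100 nM GRK2 (His₆, S670A, Sf9-expressed) or human His₆-GRK5; 20 mM Tris pH 7.5, 1 mM EDTA, 10 mM MgCl₂, 5 μM DTT, 100 μM [γ³²P]ATP; 60 min, 30 °C. 12 % SDS-PAGE; ³²P-tubulin counted from excised bands or by autoradiogram densitometry. Mean ± SEM, ≥4 experiments in duplicate, % of control; one-way ANOVA.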

GRK5 [5] = target: T1, GRK5; assay: GRK5 phosphorylation of tubulin; type: biochemical; conditions: for % inhibition of GRK5 phosphorylation of tubulin: 100 μM peptide, 0.5 μM tubulin, 100 nM GRK5, 60 min, 30 °C
Outline: as §2

GRK6 [6] = conditions: ref previous study of the α9 peptide (Baameur et al. 2010); cited from earlier work

Compound	% Inhibition (100 μM) of GRK5 phosphorylation of rhodopsin (GRK5 [1])	Inhibition of GRK5 phosphorylation of rhodopsin (GRK5 [1])	Inhibition of GRK2 phosphorylation of rhodopsin (GRK2 [2])	Inhibition of GRK6 phosphorylation of rhodopsin (GRK6 [3])	Inhibition of GRK7 phosphorylation of rhodopsin (GRK7)	% inhibition of GRK5 phosphorylation of tubulin (GRK5 [5])	IC50 (GRK5 [1])	inhibition at 100 µM (GRK5 [1])	also measured
Ac-FFDAFLQWK-NH2 [Peptide T5]	22%								
CCCC[C@H](NC(=O)[C@H](CCC(=O)O)NC(=O)[C@H](CC(N)=O)NC(=O)[C@H](CCC(N)=O)NC(=O)[C@H](Cc1c[nH]c2ccccc12)NC(=O)[C@@H]1CCCN1C(=O)[C@@H](NC(=O)[C@H](CO)NC(=O)[C@@H](NC(C)=O)C(C)C)[C@@H](C)CC)C(=O)N[C@H](C(=O)N[C@@H](CCC(=O)O)C(N)=O)[C@@H](C)CC [α10] (Ac-VSIPWQNE[Nle]IE-NH2)		inhibited	less inhibition	inhibited	inhibited	~ 45%			Effect on GRK2 phosphorylation of tubulin, basal activity (GRK2 [4]; 0.5 μM tubulin, 60 min, 30 °C): not significant
Ac-S[Nle]FFDRFLQWK-NH2 [Peptide T4]	72%								
CCCC[C@H](NC(=O)[C@H](CO)NC(C)=O)C(=O)N[C@@H](Cc1ccccc1)C(=O)N[C@@H](Cc1ccccc1)C(=O)N[C@@H](CC(=O)O)C(=O)N[C@@H](CCCNC(=N)N)C(=O)N[C@@H](Cc1ccccc1)C(=O)N[C@@H](CC(C)C)C(=O)N[C@@H](CCC(N)=O)C(=O)N[C@@H](Cc1c[nH]c2ccccc12)C(=O)N[C@@H](CCCCN)C(=O)N[C@@H](Cc1c[nH]c2ccccc12)C(=O)N[C@@H](CC(C)C)C(=O)N[C@@H](CCC(=O)O)C(=O)N[C@@H](CCCNC(=N)N)C(N)=O [α9 (164–178)] (Ac-S[Nle]FFDRFLQWKWLER-NH2)							15.9 ± 4.3 µM	89%	Inhibition of GRK6 (previous study) (GRK6 [6]): no inhibition
CCCC[C@H](NC(=O)[C@H](CO)NC(C)=O)C(=O)N[C@@H](Cc1ccccc1)C(=O)N[C@@H](Cc1ccccc1)C(=O)N[C@@H](CC(=O)O)C(=O)N[C@@H](C)C(=O)N[C@@H](Cc1ccccc1)C(=O)N[C@@H](CC(C)C)C(=O)N[C@@H](CCC(N)=O)C(=O)N[C@@H](Cc1c[nH]c2ccccc12)C(=O)N[C@@H](CCCCN)C(=O)N[C@@H](Cc1c[nH]c2ccccc12)C(=O)N[C@@H](CC(C)C)C(=O)N[C@@H](CCC(=O)O)C(=O)N[C@@H](CCCNC(=N)N)C(N)=O [Peptide R169A] (Ac-S[Nle]FFDAFLQWKWLER-NH2)		inhibited	less inhibition	inhibited	inhibited	60–80%	7.2 ± 4.8 µM	98%	IC50 (GRK2 [4]): ~30 µM; % inhibition of GRK2 phosphorylation of tubulin (GRK2 [4]; 0.5 μM tubulin, 30 °C): 60–80%; IC50 (GRK5 [5]): ~30 µM
Ac-PIGRLLFRQFC-NH2 [α3]		inhibited	inhibited	little activity	inhibited	60–80%			IC50 (GRK2 [4]): ~30 µM; % inhibition of GRK2 phosphorylation of tubulin (GRK2 [4]; 0.5 μM tubulin, 30 °C): 60–80%; IC50 (GRK5 [5]): ~30 µM
Ac-S[Nle]FFDRFLQWKWAER-NH2 [Peptide L176A]	74%								
Ac-FFDRFLQWKWLER-NH2 [Peptide T1]							23.9 ± 16 µM	95%	
Ac-S[Nle]FFDRFLQAKWLER-NH2 [Peptide W173A]	~26%								
